Source: article PMC5060010 (ACS chemical biology, 2013)

Columns and labels:
[1] = cited from earlier work
[2] = cited from earlier work; remark: listed apart in the source
[3] = molecular target: mu/delta opioid receptors (Homo sapiens, UniProt P35372+P41143); format: cell-based; settings: mu/delta HEK-293 cells
In short: (§1)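 Calcium release measured in HEK-293 cells stably expressing mu, or both mu and delta, opioid receptors. The dual-transfected cells came from an outside lab, and cDNA for the chimeric Gα subunit Δ6-Gαqi4-myr was used. Signal was read as fluorescence in relative fluorescence units, giving EC50 and ΔRFU. Where a mu agonist and a delta antagonist were combined, they were co-administered at equimolar levels rather than given as a pretreatment.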

mu opioid receptors = mu opioid receptors (Homo sapiens, UniProt P35372); format: cell-based; settings: mu HEK-293 cells
In short: as §1

mu-delta heteromer = mu-delta heteromer (Homo sapiens, UniProt P35372+P41143); test: immunocytochemical trafficking; format: cell-based; settings: ligand 1 μM, 30 minutes at 37°C, HEK-293 cells with FL-mu and HA-delta
Sequence of mu-delta heteromer (P35372 whole entry): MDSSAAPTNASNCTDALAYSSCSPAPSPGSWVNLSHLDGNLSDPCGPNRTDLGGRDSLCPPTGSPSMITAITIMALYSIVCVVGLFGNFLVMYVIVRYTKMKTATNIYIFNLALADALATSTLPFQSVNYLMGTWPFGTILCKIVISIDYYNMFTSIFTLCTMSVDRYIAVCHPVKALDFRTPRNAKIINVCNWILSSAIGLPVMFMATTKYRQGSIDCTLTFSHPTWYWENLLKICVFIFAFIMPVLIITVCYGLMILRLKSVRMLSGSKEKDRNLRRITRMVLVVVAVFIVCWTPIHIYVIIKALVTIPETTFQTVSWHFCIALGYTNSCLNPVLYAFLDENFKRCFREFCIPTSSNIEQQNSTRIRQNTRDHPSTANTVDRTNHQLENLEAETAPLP
Sequence of mu-delta heteromer (P41143 whole entry): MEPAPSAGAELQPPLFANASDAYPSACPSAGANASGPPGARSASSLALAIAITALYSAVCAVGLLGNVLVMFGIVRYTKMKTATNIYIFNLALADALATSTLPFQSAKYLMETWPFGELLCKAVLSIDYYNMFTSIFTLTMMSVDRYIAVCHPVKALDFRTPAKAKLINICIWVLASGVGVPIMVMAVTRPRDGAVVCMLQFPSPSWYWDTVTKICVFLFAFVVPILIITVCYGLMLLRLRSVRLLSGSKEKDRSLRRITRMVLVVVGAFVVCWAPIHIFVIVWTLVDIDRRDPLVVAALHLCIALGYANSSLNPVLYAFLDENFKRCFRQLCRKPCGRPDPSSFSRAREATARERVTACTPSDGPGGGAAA

Sequence of mu/delta opioid receptors (P35372 whole entry): as the sequence (P35372 whole entry) above
Sequence of mu/delta opioid receptors (P41143 whole entry): as the sequence (P41143 whole entry) above
Sequence of mu opioid receptors (P35372 whole entry): as the sequence (P35372 whole entry) above

## CN1CC[C@]23c4c5ccc(O)c4O[C@H]2[C@H](NC(=O)COCC(=O)NCCCCCCCNC(=O)COCC(=O)Nc2cccc4c6c([nH]c24)[C@@H]2Oc4c(O)ccc7c4[C@@]24CCN(CC2CC2)[C@@H](C7)[C@]4(O)C6)CC[C@@]3(O)[C@H]1C5 [MDAN-21]
[1]
  antinociception: potent antinociception
  physical dependence: without tolerance, physical dependence, or place preference
[1]; mice
  tolerance: does not produce tolerance
[2]
  place preference: without tolerance, physical dependence, or place preference
[3]
  calcium release ΔRFU: 468 RFU
[3]; read-out: calcium release EC50
  EC50: 412 nM
Mu opioid receptors
  calcium release ΔRFU: 420 RFU
Mu opioid receptors; read-out: calcium release EC50
  EC50: 851 nM
mu-delta heteromer
  internalization of mu and delta cell-surface opioid receptors: did not produce significant internalization
